{"source": "ChEMBL document CHEMBL4665669", "about": "“Novel tertiary sulfonamide derivatives containing benzimidazole moiety as potent anti-gastric cancer agents: Design, synthesis and SAR studies” (Eur J Med Chem, 2019)", "key": {"MGC-803 [1]": {"tested_on": "MGC-803", "experiment": "Inhibition of Akt/mTOR signalling pathway in human MGC-803 cells assessed as decrease in mTOR phosphorylation at Ser2448 residue at 0.5 to 1.5 umol/L after 48 hrs by Western blot analysis", "assay_type": "cell-based", "settings": "dose micromol/L 0.5-1.5, time 48.0 hrs", "how_it_was_run": "(§1)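 Cells treated with graded concentrations or DMSO for 48 h, then harvested and lysed. Lysates denatured, resolved by SDS-PAGE and transferred to nitrocellulose. Membranes blocked with 5% skimmed milk and probed with primary antibodies at 4 °C for 8 h, then with secondary antibodies. Bands detected by ECL.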"}, "SGC-7901 [2]": {"tested_on": "SGC-7901", "experiment": "Anticancer activity against human SGC-7901 cells assessed as inhibition of cell proliferation after 48 hrs by MTT assay", "assay_type": "functional, cell-based", "how_it_was_run": "(§2)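 MTT assay with 48 h compound exposure. MTT solution was then added and incubated 4 h at 37 °C, the supernatant discarded and formazan dissolved in DMSO, with absorbance read at 490 nm. IC50 values were calculated from three independent experiments, reported as mean SD.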"}, "MGC-803 [3]": {"tested_on": "MGC-803", "experiment": "Inhibition of Ras/Raf/MEK/ERK signalling pathway in human MGC-803 cells assessed as downregulation of c-Myc expression at 0.5 to 1.5 umol/L after 48 hrs by Western blot analysis", "assay_type": "cell-based", "settings": "dose micromol/L 0.5-1.5, time 48.0 hrs", "how_it_was_run": "as §1"}, "HGC-27 [4]": {"tested_on": "HGC-27", "experiment": "Induction of apoptosis in human HGC-27 cells assessed as cleavage of PARP at 0.5 to 1.5 umol/L after 48 hrs Western blot analysis", "assay_type": "functional, cell-based", "settings": "dose micromol/L 0.5-1.5, time 48.0 hrs", "how_it_was_run": "(§3)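 Western blot. Cells were treated with compound concentrations or DMSO for 48 h, then lysed, and lysates were denatured, run on SDS-PAGE and transferred to nitrocellulose. After blocking in 5% skimmed milk, membranes were incubated with primary antibodies at 4 °C for 8 h, then secondary antibodies, with ECL detection.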"}, "HGC-27 [5]": {"tested_on": "HGC-27", "experiment": "Induction of apoptosis in human HGC-27 cells assessed as downregulation of Bcl-2 level at 0.5 to 1.5 umol/L after 48 hrs Western blot analysis", "assay_type": "functional, cell-based", "settings": "dose micromol/L 0.5-1.5, time 48.0 hrs", "how_it_was_run": "as §3"}, "MGC-803 [6]": {"tested_on": "MGC-803", "experiment": "Induction of apoptosis in human MGC-803 cells assessed as induction of DNA fragmentation at 0.5 to 1.5 umol/L after 48 hrs by imaging analysis", "assay_type": "functional, cell-based", "settings": "dose micromol/L 0.5-1.5, time 48.0 hrs"}, "HGC-27 [7]": {"tested_on": "HGC-27", "experiment": "Anticancer activity against human HGC-27 cells assessed as inhibition of cell proliferation after 48 hrs by MTT assay", "assay_type": "functional, cell-based", "how_it_was_run": "as §2"}, "SGC-7901 [8]": {"tested_on": "SGC-7901", "experiment": "Induction of apoptosis in human SGC-7901 cells assessed as downregulation of XIAP level at 0.5 to 1.5 umol/L after 48 hrs Western blot analysis", "assay_type": "functional, cell-based", "settings": "dose micromol/L 0.5-1.5, time 48.0 hrs", "how_it_was_run": "as §3"}, "MGC-803 [9]": {"tested_on": "MGC-803", "experiment": "Cell cycle arrest in human MGC-803 cells assessed as accumulation at G2/M phase at 0.5 to 1.5 umol/L after 48 hrs by RNase/propidium iodide staining based flow cytometry", "assay_type": "functional", "settings": "dose micromol/L 0.5-1.5, time 48.0 hrs", "how_it_was_run": "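MGC-803, SGC-7901 and HGC-27 cells were seeded in 6-well plates and treated 48 h with compound or DMSO. Cells were then harvested and fixed in 70% cold ethanol at 4 °C for 8 h, and cell-cycle phase distribution was quantified by flow cytometry.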"}, "HGC-27 [10]": {"tested_on": "HGC-27", "experiment": "Inhibition of Ras/Raf/MEK/ERK signalling pathway in human HGC-27 cells assessed as decrease in ERK1/2 phosphorylation after 48 hrs by Western blot analysis", "assay_type": "cell-based", "settings": "dose micromol/L 0.5-1.5, time 48.0 hrs", "how_it_was_run": "as §1"}, "SGC-7901 [11]": {"tested_on": "SGC-7901", "experiment": "Inhibition of Akt/mTOR signalling pathway in human SGC-7901 cells assessed as decrease in mTOR phosphorylation at Ser2448 residue at 0.5 to 1.5 umol/L after 48 hrs by Western blot analysis", "assay_type": "cell-based", "settings": "dose micromol/L 0.5-1.5, time 48.0 hrs", "how_it_was_run": "as §1"}, "MGC-803 [12]": {"tested_on": "MGC-803", "experiment": "Induction of apoptosis in human MGC-803 cells assessed as cleavage of PARP at 0.5 to 1.5 umol/L after 48 hrs Western blot analysis", "assay_type": "functional, cell-based", "settings": "dose micromol/L 0.5-1.5, time 48.0 hrs", "how_it_was_run": "as §3"}, "SGC-7901 [13]": {"tested_on": "SGC-7901", "experiment": "Induction of apoptosis in human SGC-7901 cells induction of DNA fragmentation at 0.5 to 1.5 umol/L after 48 hrs by imaging analysis", "assay_type": "functional, cell-based", "settings": "dose micromol/L 0.5-1.5, time 48.0 hrs"}, "MGC-803 [14]": {"tested_on": "MGC-803", "experiment": "Cell cycle arrest at G2 phase in human MGC-803 cells assessed as downregulation of Cyclin B level at 0.5 to 1.5 umol/L after 48 hrs by Western blot analysis", "assay_type": "functional, cell-based", "settings": "dose micromol/L 0.5-1.5, time 48.0 hrs", "how_it_was_run": "as §3"}, "PC-3": {"tested_on": "PC-3", "experiment": "Anticancer activity against human PC-3 cells assessed as inhibition of cell proliferation after 48 hrs by MTT assay", "assay_type": "functional, cell-based", "settings": "PC-3, 48 h", "how_it_was_run": "as §2"}, "MGC-803 [15]": {"tested_on": "MGC-803", "experiment": "Inhibition of Ras/Raf/MEK/ERK signalling pathway in human MGC-803 cells assessed as decrease in c-Raf phosphorylation after 48 hrs by Western blot analysis", "assay_type": "cell-based", "settings": "dose micromol/L 0.5-1.5, time 48.0 hrs", "how_it_was_run": "as §1"}, "MGC-803 [16]": {"tested_on": "MGC-803", "experiment": "Induction of apoptosis in human MGC-803 cells assessed as increase in nucleus concentration at 0.5 to 1.5 umol/L after 48 hrs by imaging analysis", "assay_type": "functional, cell-based", "settings": "dose micromol/L 0.5-1.5, time 48.0 hrs"}, "HGC-27 [17]": {"tested_on": "HGC-27", "experiment": "Induction of apoptosis in human HGC-27 cells assessed as downregulation of c-IAP1 level at 0.5 to 1.5 umol/L after 48 hrs Western blot analysis", "assay_type": "functional, cell-based", "settings": "dose micromol/L 0.5-1.5, time 48.0 hrs", "how_it_was_run": "as §3"}, "SGC-7901 [18]": {"tested_on": "SGC-7901", "experiment": "Cell cycle arrest at G2 phase in human SGC-7901 cells assessed as downregulation of CDK1 level at 0.5 to 1.5 umol/L after 48 hrs by Western blot analysis", "assay_type": "functional, cell-based", "settings": "dose micromol/L 0.5-1.5, time 48.0 hrs", "how_it_was_run": "as §3"}, "MGC-803 [19]": {"tested_on": "MGC-803", "experiment": "Induction of apoptosis in human MGC-803 cells assessed as cleavage of caspase-7 at 0.5 to 1.5 umol/L after 48 hrs Western blot analysis", "assay_type": "functional, cell-based", "settings": "dose micromol/L 0.5-1.5, time 48.0 hrs", "how_it_was_run": "as §3"}, "SGC-7901 [20]": {"tested_on": "SGC-7901", "experiment": "Induction of apoptosis in human SGC-7901 cells assessed as downregulation of Bcl-2 level at 0.5 to 1.5 umol/L after 48 hrs Western blot analysis", "assay_type": "functional, cell-based", "settings": "dose micromol/L 0.5-1.5, time 48.0 hrs", "how_it_was_run": "as §3"}, "SGC-7901 [21]": {"tested_on": "SGC-7901", "experiment": "Inhibition of Akt/mTOR signalling pathway in human SGC-7901 cells assessed as decrease in AKT phosphorylation at Ser473 residue at 0.5 to 1.5 umol/L after 48 hrs by Western blot analysis", "assay_type": "cell-based", "settings": "dose micromol/L 0.5-1.5, time 48.0 hrs", "how_it_was_run": "as §1"}, "SGC-7901 [22]": {"tested_on": "SGC-7901", "experiment": "Inhibition of Ras/Raf/MEK/ERK signalling pathway in human SGC-7901 cells assessed as decrease in ERK1/2 phosphorylation after 48 hrs by Western blot analysis", "assay_type": "cell-based", "settings": "dose micromol/L 0.5-1.5, time 48.0 hrs", "how_it_was_run": "as §1"}, "SGC-7901 [23]": {"tested_on": "SGC-7901", "experiment": "Induction of apoptosis in human SGC-7901 cells after 48 hrs by flow cytometry analysis", "assay_type": "functional, cell-based", "settings": "dose micromol/L 0.5-1.5, time 48.0 hrs"}, "GES1": {"tested_on": "GES1", "experiment": "Cytotoxicity against human GES1 cells assessed as inhibition of cell proliferation after 48 hrs by MTT assay", "assay_type": "cell-based", "settings": "GES1, 48 h", "how_it_was_run": "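Normal gastric epithelial GES-1 cells were exposed to compound for 48 h. MTT was then added for 4 h at 37 °C. Formazan was dissolved in DMSO after the supernatant was removed, and absorbance was read at 490 nm. IC50 was computed from three independent experiments, given as mean SD.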"}, "MGC-803 [24]": {"tested_on": "MGC-803", "experiment": "Cell cycle arrest at G2 phase in human MGC-803 cells assessed as downregulation of CDK1 level at 0.5 to 1.5 umol/L after 48 hrs by Western blot analysis", "assay_type": "functional, cell-based", "settings": "dose micromol/L 0.5-1.5, time 48.0 hrs", "how_it_was_run": "as §3"}}, "note": "Activity calls are given as the source filed them. No cut-off for these calls is given here."}
{"compound": "COc1cc(N(Cc2nc3ccccc3[nH]2)S(=O)(=O)c2ccc(C)cc2)cc(OC)c1OC", "values": [{"measurement": "inhibition", "setting": "MGC-803 [1]", "value": "Active"}, {"measurement": "Activity", "setting": "SGC-7901 [2]", "value": "Dose-dependent effect"}, {"measurement": "IC50", "setting": "SGC-7901 [2]; SGC-7901, 48 h", "value": 2300, "unit": "nM"}, {"measurement": "inhibition", "setting": "MGC-803 [3]", "value": "Active"}, {"measurement": "Activity", "setting": "HGC-27 [4]", "value": "Active"}, {"measurement": "Activity", "setting": "HGC-27 [5]", "value": "Active"}, {"measurement": "Activity", "setting": "MGC-803 [6]", "value": "Active"}, {"measurement": "Activity", "setting": "HGC-27 [7]", "value": "Dose-dependent effect"}, {"measurement": "IC50", "setting": "HGC-27 [7]; HGC-27, 48 h", "value": 1610, "unit": "nM"}, {"measurement": "Activity", "setting": "SGC-7901 [8]", "value": "Active"}, {"measurement": "Activity", "setting": "MGC-803 [9]", "value": "Active"}, {"measurement": "inhibition", "setting": "HGC-27 [10]", "value": "Dose-dependent effect"}, {"measurement": "inhibition", "setting": "SGC-7901 [11]", "value": "Active"}, {"measurement": "Activity", "setting": "MGC-803 [12]", "value": "Active"}, {"measurement": "Activity", "setting": "SGC-7901 [13]", "value": "Active"}, {"measurement": "Activity", "setting": "MGC-803 [14]", "value": "Active"}, {"measurement": "IC50", "setting": "PC-3", "value": 3340, "unit": "nM"}, {"measurement": "inhibition", "setting": "MGC-803 [15]", "value": "Dose-dependent effect"}, {"measurement": "Activity", "setting": "MGC-803 [16]", "value": "Active"}, {"measurement": "Activity", "setting": "HGC-27 [17]", "value": "Active"}, {"measurement": "Activity", "setting": "SGC-7901 [18]", "value": "Active"}, {"measurement": "Activity", "setting": "MGC-803 [19]", "value": "Active"}, {"measurement": "Activity", "setting": "SGC-7901 [20]", "value": "Active"}, {"measurement": "inhibition", "setting": "SGC-7901 [21]", "value": "Active"}, {"measurement": "inhibition", "setting": "SGC-7901 [22]", "value": "Dose-dependent effect"}, {"measurement": "Activity", "setting": "SGC-7901 [23]", "value": "Dose-dependent effect"}, {"measurement": "IC50", "setting": "GES1", "value": 15200, "unit": "nM"}, {"measurement": "Activity", "setting": "MGC-803 [24]", "value": "Active"}]}
